Source: ChEMBL document CHEMBL3244161, “Azabicycloalkanes as analgetics. 3. Structure-activity relationships of 1-phenyl-6-azabicyclo[3.2.1]octanes and absolute stereochemistry of (+)-1-(3-hydroxyphenyl)-6-methyl-6-azabicyclo[3.2.1]octane and its 7-endo-methyl derivative” (J Med Chem, 1977)
The source made the active and inactive calls. No cut-off for these calls is given here.

Key:
[1] = Acute toxicity in sc dosed mouse; type: organism-based; details: in vivo
Mus musculus [2] = experiment: Analgesic activity in mouse assessed as inhibition of AcOH-induced writhing up to 22.5 mg/kg, sc; type: functional, organism-based; design: dose 22.5 mg/kg
Mus musculus [3] = experiment: Analgesic activity in sc dosed mouse by hot-plate method; type: functional; details: Mus musculus, sc; read-out: ED50
Rhesus monkey [4] = experiment: Narcotic antagonist activity in morphine-dependent rhesus monkey assessed as mild to moderate abstinence at 5 to 20 mg/kg; type: functional, organism-based; details: Macaca mulatta
Procedure, shortened: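 Compound given to nonwithdrawn morphine-dependent monkeys; scored as precipitation of abstinence syndrome, with severity graded from mild to severe over the stated dose range.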

Oryctolagus cuniculus [5] = experiment: Narcotic antagonist activity in rabbit assessed as inhibition of morphine-induced respiratory depression at 5 mg/kg, iv; type: functional
Procedure, shortened: (§1)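 Rabbits given test compound iv; read-out is antagonism of morphine-induced respiratory depression; expressed as AD50 in mg/kg or as % antagonism at a fixed dose.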

Rhesus monkey [6] = experiment: Suppression of abstinence syndrome in morphine-dependent rhesus monkey at 10 mg/kg; type: functional, organism-based; design: dose 10 mg/kg; details: Macaca mulatta
Oryctolagus cuniculus [7] = experiment: Narcotic antagonist activity in iv dosed rabbit assessed as inhibition of morphine-induced respiratory depression; type: functional; procedure, shortened: as §1
Mus musculus [8] = experiment: Analgesic activity in sc dosed mouse assessed as inhibition of AcOH-induced writhing; type: functional
Mus musculus [9] = experiment: Analgesic activity in mouse assessed as inhibition of AcOH-induced writhing up to 10 mg/kg, sc; type: functional, organism-based; design: dose 10 mg/kg
[10] = Mus musculus, sc, read-out: ED50

SMILES | LD50 [1] | Activity (Mus musculus [2]) | ED50 (Mus musculus [8]; [10]) | further results
CN1C[C@@]2(c3cccc(O)c3)CCC[C@@H]1C2 | 156 mg/kg | inactive |  | ED50 (Mus musculus [3]): 20 mg/kg; Activity (Rhesus monkey [4]): Active; inhibition in vivo at 5 mg/kg (Oryctolagus cuniculus [5]): 41%; Activity (Rhesus monkey [6]): inactive
C/C=C\N1CC[C@]23CCCC[C@H]2[C@H]1Cc1ccc(O)cc13.Cl |  |  |  | AD50 (Oryctolagus cuniculus [7]): 0.014 mg/kg
Br.CC1N(C)C2CCCC1(c1cc(O)cc(O)c1)C2 (racemic) | > 100 mg/kg | inactive |  | 
CN1CC2(c3ccccc3)CCCC1C2.Cl (racemic) | > 30 mg/kg |  | 22.8 mg/kg | 
CC1N(C)C2CCCC1(c1ccccc1)C2.Cl (racemic) | > 30 mg/kg |  | 20 mg/kg | ED50 (Mus musculus [3]): 20 mg/kg; Activity (Rhesus monkey [6]): inactive
COc1cccc(C23CCCC(C2)NC3)c1.O=C(O)C(=O)O (racemic) | > 100 mg/kg | inactive |  | 
Br.COc1cccc(C23CCCC(C2)NC3C)c1 (racemic) | > 100 mg/kg | inactive |  | 
Br.Oc1cccc(C23CCCC(C2)NC3)c1 (racemic) | > 100 mg/kg | inactive |  | 
Br.CC1NC2CCCC1(c1cccc(O)c1)C2 (racemic) | > 100 mg/kg | inactive |  | 
Br.COc1cccc(C23CCCC(C2)N(C)C3)c1 (racemic) | 31.2 mg/kg |  | 8.6 mg/kg | 
Br.COc1cccc(C23CCCC(C2)N(C)C3C)c1 (racemic) | 25.9 mg/kg |  | 6.1 mg/kg | 
Br.CCC1N(C)C2CCCC1(c1cccc(O)c1)C2 (racemic) | 59.8 mg/kg |  | 8.8 mg/kg | 
Br.CC1N(C)C2CCCC1(c1ccccc1O)C2 (racemic) | > 100 mg/kg | inactive |  | 
Br.CC1N(C)C2CCCC1(c1ccc(O)cc1)C2 (racemic) | > 100 mg/kg | inactive |  | 
Br.CC1N(C)C2CCCC1(c1ccc(O)c(O)c1)C2 (racemic) | > 10 mg/kg |  |  | Activity (Mus musculus [9]): inactive
CN1CC2(c3cc(O)cc(O)c3)CCCC1C2 (racemic) | > 225 mg/kg | inactive |  | 

SMILES | LD50 [1] | Activity (Mus musculus [2]) | ED50 (Mus musculus [8]; [10]) | further results
CC(=O)Oc1cccc(C23CCCC(C2)N(C)C3C)c1.Cl (racemic) | 123 mg/kg |  |  | ED50 (Mus musculus [8]): 2.9 mg/kg; ED50 (Mus musculus [3]): 3.5 mg/kg
Br.CCC1N(C)C2CCCC1(c1cccc(OC(C)=O)c1)C2 (racemic) | 55.1 mg/kg |  | 10.1 mg/kg | ED50 (Mus musculus [3]): 9.9 mg/kg
Br.CCC(=O)Oc1cccc(C23CCCC(C2)N(C)C3C)c1 (racemic) | 114 mg/kg |  | 2.3 mg/kg | ED50 (Mus musculus [3]): 9.9 mg/kg
Br.CCCCCC(=O)Oc1cccc(C23CCCC(C2)N(C)C3C)c1 (racemic) | 156 mg/kg |  | 12.3 mg/kg | 
Br.CC1N(C)C2CCCC1(c1cccc(OC(=O)c3ccccc3)c1)C2 (racemic) | 156 mg/kg |  | 5.7 mg/kg | 
Br.CC1N(C)C2CCCC1(c1cccc(OC(=O)c3cccnc3)c1)C2 (racemic) | 184 mg/kg |  | 5.5 mg/kg | 
O=C(O)C(=O)O.c1ccc(C23CCCC(C2)N(CC2CC2)C3)cc1 (racemic) | > 30 mg/kg | inactive |  | inhibition in vivo at 5 mg/kg (Oryctolagus cuniculus [5]): 41%
C=CCN1CC2(c3ccccc3)CCCC1C2.O=C(O)C(=O)O (racemic) | > 100 mg/kg | inactive |  | AD50 (Oryctolagus cuniculus [7]): 2.2 mg/kg
O=C(O)C(=O)O.c1ccc(CCN2CC3(c4ccccc4)CCCC2C3)cc1 (racemic) | > 100 mg/kg | inactive |  | 
Cl.O=C(CCN1CC2(c3ccccc3)CCCC1C2)c1ccccc1 (racemic) | > 100 mg/kg | inactive |  | 
Cl.O=C(CCCN1CC2(c3ccccc3)CCCC1C2)c1ccc(F)cc1 (racemic) | > 200 mg/kg |  | 4.1 mg/kg | 
CCCCCCN1CC2(c3cccc(O)c3)CCCC1C2.Cl (racemic) | > 100 mg/kg |  | 17.5 mg/kg | 
Cl.Oc1cccc(C23CCCC(C2)N(CC2CC2)C3)c1 (racemic) | > 100 mg/kg |  | 30 mg/kg | AD50 (Oryctolagus cuniculus [7]): 1.8 mg/kg
Cl.Oc1cccc(C23CCCC(C2)N(CC2CCC2)C3)c1 (racemic) | > 30 mg/kg |  |  | Activity (Mus musculus [9]): inactive; AD50 (Oryctolagus cuniculus [7]): 3.5 mg/kg
C=CCN1CC2(c3cccc(O)c3)CCCC1C2.Cl (racemic) | > 100 mg/kg | inactive |  | AD50 (Oryctolagus cuniculus [7]): 1.7 mg/kg
C#CCN1CC2(c3cccc(O)c3)CCCC1C2.O=C(O)C(=O)O (racemic) | > 100 mg/kg | inactive |  | AD50 (Oryctolagus cuniculus [7]): 1.6 mg/kg
